# Key:
# [1] = molecular target: T1, Steroid 17-alpha-hydroxylase/17,20 lyase (Homo sapiens, UniProt P05093); assay: Inhibition of human CYP17 expressed in Escherichia coli coexpressed with cytochrome P450 reductase
# T1 sequence (P05093 whole entry): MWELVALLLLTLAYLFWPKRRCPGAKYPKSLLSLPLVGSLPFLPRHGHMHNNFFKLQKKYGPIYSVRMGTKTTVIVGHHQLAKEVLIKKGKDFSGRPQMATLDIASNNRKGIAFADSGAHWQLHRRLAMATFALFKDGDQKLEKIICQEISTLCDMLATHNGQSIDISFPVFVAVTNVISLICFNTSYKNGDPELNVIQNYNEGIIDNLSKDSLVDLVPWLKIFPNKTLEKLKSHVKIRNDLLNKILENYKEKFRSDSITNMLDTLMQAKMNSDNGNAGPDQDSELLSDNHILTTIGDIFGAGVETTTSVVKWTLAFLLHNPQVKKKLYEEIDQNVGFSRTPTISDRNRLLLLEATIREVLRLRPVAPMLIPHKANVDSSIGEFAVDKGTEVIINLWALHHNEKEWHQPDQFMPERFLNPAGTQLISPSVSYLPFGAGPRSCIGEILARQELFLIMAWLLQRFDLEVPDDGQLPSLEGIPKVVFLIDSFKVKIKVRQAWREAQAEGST
# In short: (§1)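 Enzyme source: 50,000g sediment from homogenized E. coli coexpressing human CYP17 and cytochrome P450 reductase. Substrate progesterone (25 µM as printed), NADPH cofactor.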
# [2] = molecular target: CYP3A4 (Homo sapiens, UniProt P08684); assay: Inhibition of hepatic CYP3A4 expressed in insect microsomes at 1 uM; assay type: ADME, Microsome
# Sequence of CYP3A4 (P08684 whole entry): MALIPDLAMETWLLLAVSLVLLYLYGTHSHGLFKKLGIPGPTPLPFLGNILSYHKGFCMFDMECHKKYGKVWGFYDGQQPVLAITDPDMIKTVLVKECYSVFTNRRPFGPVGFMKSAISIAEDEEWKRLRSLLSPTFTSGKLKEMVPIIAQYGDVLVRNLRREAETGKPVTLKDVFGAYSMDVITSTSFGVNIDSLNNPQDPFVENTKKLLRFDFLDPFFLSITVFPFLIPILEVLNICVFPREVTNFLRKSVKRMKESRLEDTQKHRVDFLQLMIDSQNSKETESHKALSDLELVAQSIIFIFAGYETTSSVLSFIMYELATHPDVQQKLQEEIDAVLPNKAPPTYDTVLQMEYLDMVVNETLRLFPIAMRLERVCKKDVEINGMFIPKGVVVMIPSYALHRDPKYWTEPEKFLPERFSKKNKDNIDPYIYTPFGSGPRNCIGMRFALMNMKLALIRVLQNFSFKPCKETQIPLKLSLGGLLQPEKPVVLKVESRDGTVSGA
# In short: (§2)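 Recombinant human enzymes from baculovirus-infected insect cell microsomes, run per supplier protocol. Test concentration 1 µM; values are means of at least three independent tests, standard deviations under 5%.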
# [3] = test system: Rattus norvegicus; assay: Reduction in plasma testosterone level in Wistar rat at 50 mg/kg, po after 1 hr; assay type: functional; design: scale not given: the % may be the effect or the level left
# [4] = test system: Rattus norvegicus; assay: Reduction in plasma testosterone level in Wistar rat at 50 mg/kg, po after 4 hrs; assay type: functional; design: scale not given: the % may be the effect or the level left
# [5] = test system: Rattus norvegicus; assay: Reduction in plasma testosterone level in Wistar rat at 50 mg/kg, po after 8 hrs; assay type: functional; design: scale not given: the % may be the effect or the level left
# [6] = test system: Rattus norvegicus; assay: Reduction in plasma testosterone level in Wistar rat at 50 mg/kg, po after 2 hrs; assay type: functional; design: scale not given: the % may be the effect or the level left
# [7] = test system: Rattus norvegicus; assay: Reduction in plasma testosterone level in Wistar rat at 50 mg/kg, po after 24 hrs; assay type: functional; design: Activity: scale not given: the % may be the effect or the level left
# [8] = test system: Rattus norvegicus; assay: Intrinsic clearance in Wistar rat at 56 mg/kg, po; assay type: ADME, organism-based; design: dose 56 mg/kg, route oral; settings: in vivo
# In short: (§3)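 Male Wistar rats dosed orally at 50 mg/kg, or as acetate at 56 mg/kg (equivalent to 50 mg/kg parent). Plasma drug levels by LC–MS; non-compartmental analysis on mean plasma concentration–time data, values below detection limit set to zero. AUC, Cmax, tmax, terminal t1/2 and intrinsic hepatic clearance derived.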
# [9] = test system: Rattus norvegicus; assay: Reduction in plasma testosterone level in Wistar rat at 50 mg/kg, po after 6 hrs; assay type: functional; design: scale not given: the % may be the effect or the level left
# [10] = molecular target: T2, CYP1A2 (Homo sapiens, UniProt P05177); assay: Inhibition of hepatic CYP1A2 expressed in insect microsomes at 1 uM; assay type: ADME, Microsome; in short: as §2
# T2 sequence (P05177 whole entry): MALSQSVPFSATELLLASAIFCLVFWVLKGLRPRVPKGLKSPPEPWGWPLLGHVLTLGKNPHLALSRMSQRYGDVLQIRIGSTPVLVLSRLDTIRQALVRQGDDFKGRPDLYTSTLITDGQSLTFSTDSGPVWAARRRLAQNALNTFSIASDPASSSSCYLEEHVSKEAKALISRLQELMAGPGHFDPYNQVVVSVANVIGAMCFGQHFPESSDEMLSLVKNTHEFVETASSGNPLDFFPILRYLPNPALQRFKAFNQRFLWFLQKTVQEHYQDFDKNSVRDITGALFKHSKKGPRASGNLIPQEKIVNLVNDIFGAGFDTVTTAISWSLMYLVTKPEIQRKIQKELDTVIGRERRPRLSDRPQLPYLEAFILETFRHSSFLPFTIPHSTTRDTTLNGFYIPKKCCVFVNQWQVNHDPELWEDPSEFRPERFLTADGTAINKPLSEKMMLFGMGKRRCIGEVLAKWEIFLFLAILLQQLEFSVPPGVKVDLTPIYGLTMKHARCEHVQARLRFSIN
# [11] = molecular target: T3, CYP11B1 (Homo sapiens, UniProt P15538); assay: Inhibition of human CYP11B1 at 0.2 uM using [4-14C]-11-dexycorticosterone as a substrate; settings: probe [4-14C]-11-dexycorticosterone
# T3 sequence (P15538 whole entry): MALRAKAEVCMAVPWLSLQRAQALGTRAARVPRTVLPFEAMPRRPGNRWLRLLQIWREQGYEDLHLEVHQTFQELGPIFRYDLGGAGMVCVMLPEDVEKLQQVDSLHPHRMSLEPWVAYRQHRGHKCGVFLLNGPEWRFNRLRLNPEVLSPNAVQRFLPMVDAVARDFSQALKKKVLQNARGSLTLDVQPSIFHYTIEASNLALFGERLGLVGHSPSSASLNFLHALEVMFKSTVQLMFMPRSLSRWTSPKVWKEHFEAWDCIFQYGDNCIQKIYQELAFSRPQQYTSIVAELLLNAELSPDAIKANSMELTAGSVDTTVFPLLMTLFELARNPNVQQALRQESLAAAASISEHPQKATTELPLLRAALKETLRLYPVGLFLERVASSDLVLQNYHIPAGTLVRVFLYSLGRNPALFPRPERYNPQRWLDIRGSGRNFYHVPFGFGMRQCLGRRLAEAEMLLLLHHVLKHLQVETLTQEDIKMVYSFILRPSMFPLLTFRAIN
# In short: (§4)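 V79MZh cells expressing human CYP11B1 or CYP11B2, incubated with [4-14C]-11-deoxycorticosterone as substrate; inhibitors tested at 0.2 µM.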
# [12] = molecular target: T4, CYP11B2 (Homo sapiens, UniProt P19099); assay: Inhibition of human CYP11B2 at 0.2 uM using [4-14C]-11-dexycorticosterone as a substrate; settings: probe [4-14C]-11-dexycorticosterone; in short: as §4
# T4 sequence (P19099 whole entry): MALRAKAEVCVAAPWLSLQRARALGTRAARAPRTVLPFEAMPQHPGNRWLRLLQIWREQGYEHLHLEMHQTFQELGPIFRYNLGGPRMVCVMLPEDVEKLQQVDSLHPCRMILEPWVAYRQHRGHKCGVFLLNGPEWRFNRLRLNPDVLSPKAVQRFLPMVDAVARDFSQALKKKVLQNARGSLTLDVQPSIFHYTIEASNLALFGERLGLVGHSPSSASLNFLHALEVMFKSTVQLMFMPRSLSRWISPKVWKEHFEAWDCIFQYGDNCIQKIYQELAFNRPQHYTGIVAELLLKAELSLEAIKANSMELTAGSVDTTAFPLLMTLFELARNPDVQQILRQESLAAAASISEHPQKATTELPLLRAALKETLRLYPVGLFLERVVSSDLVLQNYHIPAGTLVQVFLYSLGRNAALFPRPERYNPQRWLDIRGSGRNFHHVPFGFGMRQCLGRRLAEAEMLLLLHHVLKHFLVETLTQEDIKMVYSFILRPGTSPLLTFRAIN
# [13] = molecular target: T5, CYP2B6 (Homo sapiens, UniProt P20813); assay: Inhibition of hepatic CYP2B6 expressed in insect microsomes at 1 uM; assay type: ADME, Microsome; in short: as §2
# T5 sequence (P20813 whole entry): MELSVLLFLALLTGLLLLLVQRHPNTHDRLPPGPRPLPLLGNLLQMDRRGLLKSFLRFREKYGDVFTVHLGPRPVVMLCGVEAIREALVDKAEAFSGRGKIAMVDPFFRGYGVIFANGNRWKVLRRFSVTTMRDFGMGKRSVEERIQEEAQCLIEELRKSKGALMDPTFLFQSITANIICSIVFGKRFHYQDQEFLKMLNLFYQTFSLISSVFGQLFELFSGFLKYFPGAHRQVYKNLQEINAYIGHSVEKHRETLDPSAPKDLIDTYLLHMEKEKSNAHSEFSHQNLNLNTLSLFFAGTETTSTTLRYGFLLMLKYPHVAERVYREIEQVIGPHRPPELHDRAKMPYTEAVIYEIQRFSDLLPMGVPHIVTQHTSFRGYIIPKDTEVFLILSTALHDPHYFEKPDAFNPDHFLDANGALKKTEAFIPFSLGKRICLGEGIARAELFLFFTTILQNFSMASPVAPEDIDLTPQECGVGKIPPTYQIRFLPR
# [14] = molecular target: CYP2D6 (Homo sapiens, UniProt P10635); assay: Inhibition of hepatic CYP2D6 expressed in insect microsomes at 1 uM; assay type: ADME, Microsome; in short: as §2
# Sequence of CYP2D6 (P10635 whole entry): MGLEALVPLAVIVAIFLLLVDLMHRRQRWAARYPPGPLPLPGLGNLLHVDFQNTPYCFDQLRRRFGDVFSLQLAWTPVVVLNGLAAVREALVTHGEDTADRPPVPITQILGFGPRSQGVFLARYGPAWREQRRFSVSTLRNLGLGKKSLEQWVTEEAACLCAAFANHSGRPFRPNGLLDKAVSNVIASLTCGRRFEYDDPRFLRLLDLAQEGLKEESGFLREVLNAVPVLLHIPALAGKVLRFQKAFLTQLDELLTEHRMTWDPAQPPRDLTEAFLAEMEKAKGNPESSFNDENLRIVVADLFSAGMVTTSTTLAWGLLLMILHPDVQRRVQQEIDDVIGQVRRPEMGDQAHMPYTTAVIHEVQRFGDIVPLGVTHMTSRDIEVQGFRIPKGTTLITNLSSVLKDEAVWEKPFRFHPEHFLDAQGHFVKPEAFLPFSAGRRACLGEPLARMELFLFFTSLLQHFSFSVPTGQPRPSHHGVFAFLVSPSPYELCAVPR
# [15] = AUC (0 to infinity) in Wistar rat at 50 mg/kg, po; assay type: ADME, organism-based; design: time infinity, dose 50 mg/kg, route oral; settings: plasma; in short: as §3
# [16] = test system: Rattus norvegicus; assay: Intrinsic clearance in Wistar rat at 50 mg/kg, po; assay type: ADME, organism-based; design: dose 50 mg/kg, route oral; settings: in vivo; in short: as §3
# [17] = Terminal half life in Wistar rat at 50 mg/kg, po; assay type: ADME, organism-based; design: dose 50 mg/kg, route oral; settings: in vivo; in short: as §3
# [18] = Cmax in Wistar rat at 50 mg/kg, po; assay type: ADME, organism-based; design: dose 50 mg/kg, route oral; settings: in vivo; in short: as §3
# [19] = Tmax in Wistar rat at 50 mg/kg, po; assay type: ADME, organism-based; design: dose 50 mg/kg, route oral; settings: in vivo; in short: as §3
# [20] = molecular target: T1, Steroid 17-alpha-hydroxylase/17,20 lyase; assay: Inhibition of CYP17; in short: as §1
compound,measurement,setting,value
CC(C)C(c1ccc(-c2ccccc2)cc1)n1ccnc1 (configuration not stated),IC50,[1],310 nM
CC(C)CC(c1ccc(-c2ccccc2)cc1)n1ccnc1 (configuration not stated),IC50,[1],2100 nM
CCC(c1ccc(-c2ccc(SC)cc2)cc1)n1ccnc1 (configuration not stated),IC50,[1],3100 nM
c1ccc(-c2ccc(C(c3ccc(-c4ccccc4)cc3)n3ccnc3)cc2)cc1,IC50,[1],2300 nM
CCC(c1ccc(-c2ccc(NC(=O)OC(C)(C)C)cc2)cc1)n1ccnc1 (configuration not stated),IC50,[1],1700 nM
same,inhibition at 1 µM,[2],52%
c1ccc(-c2ccc(C(c3ccccc3)n3ccnc3)cc2)cc1 (configuration not stated) [BIFONAZOLE],IC50,[1],790 nM
C[C@]12CC[C@H](O)CC1=CC[C@@H]1[C@@H]2CC[C@]2(C)C(c3cccnc3)=CC[C@@H]12 [ABIRATERONE],inhibition at 1 µM,[2],27%
CC(=O)O[C@H]1CC[C@@]2(C)C(=CC[C@@H]3[C@@H]2CC[C@]2(C)C(c4cccnc4)=CC[C@@H]32)C1 [ABIRATERONE ACETATE],Activity,[3],92.5%
same,Activity,[4],43.5%
same,Activity,[5],35.6%
same,Activity,[6],44%
same,relative plasma testosterone level,[7],476%
same,CL,[8],187 mL/min/kg
same,Activity,[9],43.3%
CC(c1ccc2c(c1)[nH]c1ccccc12)n1ccnc1 (configuration not stated),inhibition at 1 µM,[10],99%
same,IC50,[1],282 nM
same,inhibition at 1 µM,[2],88%
CC(c1ccc2c(c1)Cc1cc(O)ccc1-2)n1ccnc1 (configuration not stated),inhibition at 0.2 µM,[11],96%
same,inhibition at 0.2 µM,[12],98%
same,inhibition at 1 µM,[10],93%
same,IC50,[1],99 nM
same,inhibition at 1 µM,[2],89%
Fc1ccc(-c2ccc(C(CCCl)n3ccnc3)cc2)cc1 (configuration not stated),inhibition at 1 µM,[13],34%
same,inhibition at 1 µM,[14],32%
same,inhibition at 1 µM,[10],96%
same,IC50,[1],756 nM
same,inhibition at 1 µM,[2],86%
CCC(c1ccc(-c2ccccc2)cc1)n1ccnc1 (configuration not stated),IC50,[1],450 nM
CCCC(c1ccc(-c2ccccc2)cc1)n1ccnc1 (configuration not stated),IC50,[1],580 nM
CCC(c1ccc(-c2ccc(F)cc2)cc1)n1ccnc1 (configuration not stated),AUC(0-inf),[15],70700 ng·h/mL
same,inhibition at 1 µM,[13],46%
same,Activity,[3],16.5%
same,inhibition at 1 µM,[14],54%
same,Activity,[4],13.9%
same,inhibition at 0.2 µM,[11],66%
same,Activity,[5],13.4%
same,CL,[16],12 mL/min/kg
same,Activity,[6],11.7%
same,half-life,[17],10 h
same,Cmax,[18],3290 ng/mL
same,inhibition at 0.2 µM,[12],66%
same,Activity,[7],36.7%
same,inhibition at 1 µM,[10],97%
same,Activity,[9],13.9%
same,IC50,[1],345 nM
same,inhibition at 1 µM,[2],88%
same,Tmax,[19],6 h
CC(c1ccc2c(c1)Cc1ccccc1-2)n1ccnc1 (configuration not stated),IC50,[20],4 nM
same,inhibition at 1 µM,[10],98%
same,IC50,[1],112 nM
same,inhibition at 1 µM,[2],89%
CC(c1ccc(-c2ccccc2)cc1)n1ccnc1 (configuration not stated),IC50,[1],910 nM
c1ccc(CC(c2ccc(-c3ccccc3)cc2)n2ccnc2)cc1 (configuration not stated),IC50,[1],780 nM
c1ccc2c(c1)Cc1cc(Cn3ccnc3)ccc1-2,IC50,[1],388 nM
c1ccc(-c2ccc(C(C3CCCCC3)n3ccnc3)cc2)cc1 (configuration not stated),IC50,[1],1050 nM
CCC(c1ccc(-c2ccc(OC(F)(F)F)cc2)cc1)n1ccnc1 (configuration not stated),IC50,[1],> 5000 nM

# Reference: ChEMBL document CHEMBL1156610, “Synthesis, biological evaluation, and molecular modeling studies of methylene imidazole substituted biaryls as inhibitors of human 17alpha-hydroxylase-17,20-lyase (CYP17)--part II: Core rigidification and influence of substituents at the methylene bridge” (Bioorg Med Chem, 2008)
